Screening data from PubChem BioAssay.
Only some compounds are listed: those with a hit (about 3.3% of all), similar ones and a draw of the others.
SENP7 block = SENP7 protease inhibition. hit rate 1.5% among 330,000. recombinant SENP7, Z-RLRGG-aminoluciferin luminescence, 40 min. inhibition, % at 5 µM;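 active means inhibition above about 50% at the single test dose, limit read from the data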;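 further: plate controls were DMSO with enzyme for no effect and no enzyme buffer wells for full effect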
SENP8 block-1 = blocks human SENP8 cleavage of Nedd8 substrate | Q96LD8 | recombinant SENP8, Nedd8 substrate fluorescence | inhibition, % at 20 µM | hit rate 0.64% among 360,000; in the data active means inhibition mostly above about 40%, no sharp cut-off; inactive means mostly below about 27%
Target sequence (Q96LD8 whole entry, looked up): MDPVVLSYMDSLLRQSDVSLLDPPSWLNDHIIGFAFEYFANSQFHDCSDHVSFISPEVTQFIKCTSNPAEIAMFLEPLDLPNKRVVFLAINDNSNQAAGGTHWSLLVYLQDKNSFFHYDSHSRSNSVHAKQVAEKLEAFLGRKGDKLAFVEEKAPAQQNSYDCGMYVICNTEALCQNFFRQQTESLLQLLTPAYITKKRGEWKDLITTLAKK
SENP6 block = inhibitors of human SENP6 protease. Q9GZR1. Recombinant SENP6 catalytic domain, aminoluciferin luminescence. inhibition, % at 10 µM. hit rate 1.8% among 330,000;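 active means inhibition above about 50% at the single tested dose, limit read from the data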;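 further: plate controls were DMSO wells with enzyme for no effect and DMSO wells lacking enzyme for full effect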
Target sequence (Q9GZR1 628-1112 limits assumed): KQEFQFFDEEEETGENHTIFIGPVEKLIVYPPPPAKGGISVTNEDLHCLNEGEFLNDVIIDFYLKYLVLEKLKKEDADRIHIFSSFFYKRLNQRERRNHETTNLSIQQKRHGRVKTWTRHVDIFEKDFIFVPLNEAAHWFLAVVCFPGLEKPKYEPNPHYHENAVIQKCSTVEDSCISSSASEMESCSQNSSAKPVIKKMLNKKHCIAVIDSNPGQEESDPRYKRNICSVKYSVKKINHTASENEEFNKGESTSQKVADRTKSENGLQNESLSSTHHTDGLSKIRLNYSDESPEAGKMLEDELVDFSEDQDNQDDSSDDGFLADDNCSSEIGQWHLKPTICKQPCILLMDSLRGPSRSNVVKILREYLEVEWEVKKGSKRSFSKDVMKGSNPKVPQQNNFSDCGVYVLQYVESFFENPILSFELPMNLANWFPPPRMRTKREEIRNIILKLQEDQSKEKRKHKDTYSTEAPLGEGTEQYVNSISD
SENP8 block-2 = SENP8 protease inhibition | Q96LD8 | purified SENP8, Z-RLRGG-aminoluciferin cleavage, luminescence | inhibition, % at 10 µM | hit rate 1.2% among 330,000 | AID 2540; in the data active means inhibition above about 50%
SENP1 FRET inh = SENP1 (human) catalytic domain inhibition; AID 624204; recombinant SENP1 catalytic domain, CyPet-SUMO1-YPet FRET cleavage; hit rate 0.21% among 360,000; inhibition, % at 10 µM;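 active means inhibition at least 30% at 10 µM, raw YFP signal under a set limit, fluorescence ratio 0.5 to 1.5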;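 further: 0% = enzyme with DMSO and 100% = no enzyme wells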
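Material – human SENP1 catalytic domain · Input – SENP1 enzyme, 20 pM final · Compound dosing – single concentration of 10 µM compound, 0.5% DMSO final · Timing – enzyme reaction for 50 min at room temperature, dark · Measured by – FRET fluorescence in CFP and YFP emission channels · Control set – no-enzyme wells low, DMSO-plus-enzyme wells high control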
NRP1-CendR mod = alters CendR peptide binding to human NRP-1 | hit rate 0.85% among 360,000 | FAM-RPARPAR peptide binding to NRP-1, fluorescence polarization | inhibition, % at 25 µM | O14786 | AID 602438;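 active means inhibition or corrected inhibition above about 18%, plus a signal ratio from 0.5 to 1.5, limit read from the data, passing the limit was not always enough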
SENP8 conf = confirmation of human SENP8 protease inhibitors; hit rate 40% among 6,200; inhibition, % at 12.5 µM; shares compounds with SENP7 block; AID 488912; Recombinant SENP8, Z-RLRGG-aminoluciferin luminescence, 60 min;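 active means mean inhibition across replicates above about 50%, limit read from the data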
SENP6 confirm = human SENP6 inhibition, confirmed. shares compounds with SENP7 block. recombinant SENP6, Z-RLRGG-aminoluciferin luminescence. inhibition, % at 12.5 µM. hit rate 58% among 6,200
SENP7 confirm = human SENP7 inhibition, confirmed; recombinant SENP7, Z-RLRGG-aminoluciferin luminescence, 40 min; hit rate 69% among 6,200; AID 488917; shares compounds with SENP7 block; inhibition, % at 12.5 µM
Casp3 SENP sel = inhibits human caspase-3 in SENP selectivity test; shares compounds with SENP7 block; purified caspase-3, Z-DEVD-aminoluciferin luminescence, 60 min; inhibition, % at 12.5 µM; hit rate 60% among 6,200; AID 488918;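 active means mean inhibition above about 50%, limit read from the data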;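 further: plate controls were enzyme with DMSO for no effect and wells without caspase-3 for full effect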
SENP luc ctr = luminescence interference (SENP counter-screen). AID 488919. hit rate 39% among 6,200. inhibition, % at 12.5 µM. shares compounds with SENP7 block. Pre-incubated SENP8/Z-RLRGG-aminoluciferin, luciferase luminescence interference;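 active means mean inhibition above about 50% when retested at one dose, limit read from the data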;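 further: plate controls were DMSO wells with completed reaction for no effect and substrate without enzyme for full effect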
* hit, by the source's call; i = inactive; . = not tested or not shown.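 How the source made its calls, unless noted: active means mean inhibition above about 50% in the one-dose retest (limit read from the data); inactive means the rest.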

SMILES | SENP7 block | SENP8 block-1 | SENP6 block | SENP8 block-2 | SENP1 FRET inh | NRP1-CendR mod | SENP8 conf | SENP6 confirm | SENP7 confirm | Casp3 SENP sel | SENP luc ctr
CCCCOc1ccc(-c2cnc3ccccc3n2)cc1 | 95* | -407 | 96* | 91* | -5 | 4 | 52* | 64* | 55* | 83* | 20
Cc1ccc(CCC(=O)Nc2nccs2)o1 | 92* | 13 | 4 | 3 | 1 | -8 | 0 | -2 | -8 | -1 | -2
COc1ccccc1C1(O)CC2CCC(C1)N2S(=O)(=O)c1ccc(C(C)=O)cc1 (configuration not stated) | 59* | 19 | -12 | -7 | 1 | 0 | 4 | 3 | 10 | 6 | 0
Cc1ccc(-c2cc(-c3ccc(F)cc3)n[nH]2)c(O)c1 | 76* | 2 | 83* | 79* | -1 | -5 | 86* | 86* | 95* | 43 | 76*
CCCCNC(=O)C(NC(=O)c1ccc(C)cc1)C(=O)c1ccccc1 (configuration not stated) | . | 14 | . | . | 5 | 16 | . | . | . | . | .
S=C(Nc1ccc2nsnc2c1)N1CCCC1 | 54* | -52 | 83* | 57* | -23 | 15 | 6 | 28 | 24 | 70* | 67*
N#C/C(=C(/O)c1ccc(-c2cccc([N+](=O)[O-])c2)o1)c1nc2ccccc2s1 | 25 | -23 | 97* | 93* | -20 | -46 | 13 | 26 | 18 | 4 | 9
O=C(Nc1ccc(NC(=O)c2ccccn2)cc1)C(=O)Nc1ccc2c(c1)OCCO2 | -7 | -39 | -19 | 6 | 2 | 1 | . | . | . | . | .
CCCCCCCCCCOC(=O)Cn1c(COc2ccccc2)[n+](C)c2ccccc21 | -4 | 8 | -24 | -21 | 1 | 5 | . | . | . | . | .
N=c1oc2ccccc2cc1C(=O)Nc1cccc(F)c1 | 92* | 9 | 66* | 56* | 0 | -9 | 43 | 35 | 29 | 62* | 2
O=C(c1cnn(-c2nc3ccccc3s2)c1)c1ccccc1O | 82* | 17 | 79* | 38 | 4 | 8 | 16 | 37 | 24 | 18 | 9
O=C(O)c1ccc(-c2noc(-c3ccccc3Cl)n2)cc1 | 88* | 9 | 97* | 97* | 2 | 13 | 99* | 99* | 103* | 98* | 98*
Cc1ccc(N2CC(C(=O)OCC(=O)Nc3c(C)cccc3C)CC2=O)cc1 (configuration not stated) | . | 24 | . | . | 1 | 0 | . | . | . | . | .
COC(=O)c1ccc(C2SCC(=O)N2Cc2ccccc2)cc1 (configuration not stated) | 0 | 25 | -6 | -2 | 2 | 5 | . | . | . | . | .
O=C(Nc1nc(COc2ccccc2)cs1)C1CCC1 | 10 | 12 | 54* | 1 | 2 | 5 | -28 | -20 | -11 | -7 | -3
CCN1CCN(c2nc3ccccc3nc2C(C#N)S(=O)(=O)c2ccc(C)cc2)CC1 (configuration not stated) | 2 | -164 | 3 | 6 | -24 | -9 | . | . | . | . | .
CC(=O)Oc1cccc(/C=C2\C=C(c3ccc(C)cc3)OC2=O)c1 | -4 | -63 | 3 | -12 | -80 | -5 | . | . | . | . | .
O=C(O)CCN1C(=O)/C(=C\c2cccc(Oc3ccccc3)c2)SC1=S | 62* | 25 | 97* | 96* | 2 | -90 | 2 | 101* | 104* | 32 | 90*
O=C(Nc1cccc(S(=O)(=O)N2CCCCC2)c1)c1cc(=O)[nH]c2ccccc12 | -1 | -154 | -15 | -19 | -3 | 12 | . | . | . | . | .
Clc1ccc(/C=C/c2nc3ccccc3[nH]2)cc1 | 100* | -266 | 98* | 97* | -32 | -7 | 99* | 100* | 103* | 98* | 83*
O=C(Nc1cccc(-c2cccc(Cl)c2)c1)C1CCN(Cc2nccs2)CC1 | . | 15 | . | . | 1 | -4 | . | . | . | . | .
COc1cccc(CNc2cnc3ccccc3c2)c1O | 38 | -304 | 60* | 42 | -7 | -7 | 37 | 35 | 77* | 34 | 61*
O=C(c1cc2ccccc2o1)c1cccs1 | 72* | 2 | 11 | 51* | 0 | 7 | 50 | 75* | 93* | 68* | 58*
Cc1ccc2nc(C(C)(C)C)c(Cc3cccc(Cl)c3)n2c1 | . | -243 | . | . | -9 | 6 | . | . | . | . | .
CC(C)(C)n1cnc2cc(NC(=O)c3cccs3)ccc21 | -13 | 7 | -11 | -7 | 2 | 2 | . | . | . | . | .
SMILES | SENP7 block | SENP8 block-1 | SENP6 block | SENP8 block-2 | SENP1 FRET inh | NRP1-CendR mod | SENP8 conf | SENP6 confirm | SENP7 confirm | Casp3 SENP sel | SENP luc ctr
O=c1c2c(nc3n1CCCCC3)sc1c(O)c(Br)ccc12 | 34 | 6 | 65* | 26 | 0 | 2 | 59* | 59* | 87* | 69* | 14
CC(C)=CC(=O)Nc1ccc(OCc2ccccc2)cc1 | 58* | 1 | 73* | 49 | -2 | 0 | 35 | 49 | 76* | 42 | 45
CC(=O)Nc1nc(COc2ccc3ccccc3c2)cs1 | 62* | 10 | 62* | 37 | 4 | -5 | 44 | 47 | 81* | . | 37
OCc1ccccc1-c1nc(NCC2CC2)nc2ccsc12 | . | i | . | . | -29 | 6 | . | . | . | . | .
O=C(/C=C/Nc1ccc(F)c(F)c1)c1cccs1 | 83* | -212 | 90* | 86* | -100 | -23 | 68* | 89* | 99* | 83* | 38
COc1cc(SC)ccc1C(=O)Nc1ccncc1 | -1 | -9 | -14 | 4 | 3 | -8 | . | . | . | . | .
O=C(Nc1ncc(Cc2ccccc2)s1)c1cccs1 | 58* | -49 | 53* | 40 | -2 | -10 | 57* | 57* | 83* | 37 | 53*
COc1ccc(-c2c(N)cnc(C(=O)O)c2C)c(OCc2ccccc2)c1OC | . | -24 | . | . | -1 | -5 | . | . | . | . | .
Cc1c(N=Cc2nc3ccccc3n2C)c(=O)n(-c2ccccc2)n1C | 83* | 26 | 46 | 51* | 1 | -8 | 58* | 80* | 99* | 97* | 12
O=C(Nc1ccccc1)O/N=C/c1ccc(F)cc1 | 59* | 15 | 68* | 42 | 3 | 2 | 67* | 65* | 89* | 75* | 48
O=C(CNc1cccc2ccccc12)N/N=C/C=C/c1ccco1 | 32 | -86 | 82* | 60* | 3 | 7 | 1 | 6 | 13 | 4 | 3
